This excerpt belongs to a sample that is enriched for hits.
XiGFP reactiv: activators of X-chromosome reactivation in mouse fibroblasts; 360,000 tested, 0.055% active; activation, % at 7.58 µM; XiGFP mouse fibroblasts, % GFP-positive cells imaging, 3 d; cells co-treated with 5-aza-dC sensitizer; scaled so ellipticine positive control = 100%;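 active = mean normalized replicate activation at least 10% and every replicate at or above 10%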
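System: 68-5-11 XiGFP fibroblast line | Buffer or medium: DMEM containing 5-aza-dC | Compound: Single point | Times: Compounds 3 days, fix/stain 15 min at room temperature | Benchmarks: Positive control ellipticine, 6 µM final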
E-selectin induc: induces E-selectin expression in human endothelial cells. 260,000 tested, 0.37% active. HUVEC E-selectin immunofluorescence imaging; normalized: neutral wells 0, TNF-alpha wells 100. activation, % at 7.58 µM. P16581;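 active = mean E-selectin-positive cell signal at least 10% of the positive control, reached in at least 60% of replicates, without over 20% cell loss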
Target sequence (P16581 whole entry, looked up): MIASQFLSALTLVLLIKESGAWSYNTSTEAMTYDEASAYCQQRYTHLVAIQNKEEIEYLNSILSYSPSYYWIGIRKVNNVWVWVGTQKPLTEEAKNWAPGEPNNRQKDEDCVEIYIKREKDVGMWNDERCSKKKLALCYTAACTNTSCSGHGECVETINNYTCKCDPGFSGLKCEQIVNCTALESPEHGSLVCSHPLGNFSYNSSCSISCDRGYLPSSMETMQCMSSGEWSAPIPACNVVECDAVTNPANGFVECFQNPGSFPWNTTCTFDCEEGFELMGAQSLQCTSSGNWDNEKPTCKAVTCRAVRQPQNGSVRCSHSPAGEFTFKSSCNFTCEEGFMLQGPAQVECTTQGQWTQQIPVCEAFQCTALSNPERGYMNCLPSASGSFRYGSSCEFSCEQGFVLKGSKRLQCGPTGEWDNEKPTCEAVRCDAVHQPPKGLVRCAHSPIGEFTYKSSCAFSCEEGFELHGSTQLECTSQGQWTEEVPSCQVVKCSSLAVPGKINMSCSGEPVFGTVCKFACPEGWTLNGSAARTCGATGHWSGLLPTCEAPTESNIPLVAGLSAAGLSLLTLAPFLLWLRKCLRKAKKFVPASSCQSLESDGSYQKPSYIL
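Test system: HUVEC | Signal: Immunofluorescence imaging | Read-out: Percent E-selectin-positive cells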
Each line names hits and unclear results; the compound was inactive in the other large screens.

CCCNC(=O)N(C)C[C@@H]1Oc2ncc(C3=CCCC3)cc2C(=O)N([C@H](C)CO)C[C@H]1C	E-selectin induc 58
CN(Cc1ccc(F)cc1)Cc1nc(CCc2ccccc2)no1	none
O=C(Nc1ccc(-n2ccc(C(F)(F)F)n2)cc1)Nc1cccc(Cl)c1	none
CC(=O)Nc1ccc(CNc2nc(NC(C)C)nc3cc(-c4ccccc4)sc23)cc1	E-selectin induc 33
CCOC(=O)CCCCCC(=O)Nc1ccc2c(c1)C(=O)N([C@@H](C)CO)C[C@H](C)[C@H](CN(C)S(C)(=O)=O)O2	none (no result: E-selectin induc)
CC(C)Oc1cc(O)c2c(=O)c(-c3ccc(O)cc3)coc2c1	E-selectin induc 114
N#C/C(=C(/O)c1ccc([N+](=O)[O-])o1)c1nc2ccccc2[nH]1	none (no result: E-selectin induc)
C[C@@H]1CN([C@@H](C)CO)C(=O)c2cccc(NC(=O)c3nc4ccccc4s3)c2O[C@H]1CN(C)Cc1ccc(C(F)(F)F)cc1	none
Cc1cc(C)cc(NC(=O)Nc2ccc(-n3ccc(C(F)(F)F)n3)cc2)c1	E-selectin induc 46
O=Nc1c(-c2c(O)[nH]c3cc(Br)ccc23)[nH]c2ccccc12	E-selectin induc 66
CNC(=O)C[C@@H]1CC[C@@H]2[C@H](COc3ccc(NC(=O)Nc4ccccc4OC)cc3C(=O)N2C)O1	none
CNC(=O)C[C@H]1CC[C@@H]2[C@H](COc3ccc(NS(=O)(=O)c4cccc(F)c4)cc3C(=O)N2C)O1	none
COc1ccc(S(=O)(=O)Nc2ccc3c(c2)C(=O)N([C@H](C)CO)C[C@H](C)[C@@H](CN(C)CC2CC2)O3)cc1	none
Cc1noc(C)c1NC(=O)N(C)C[C@@H]1Oc2ncc(C#Cc3ccccc3)cc2C(=O)N([C@H](C)CO)C[C@@H]1C	none
O=C(CN1C(=O)c2ccccc2C1=O)NC1(C(=O)O)CCCC1	none
COc1ccccc1S(=O)(=O)N[C@H]1C=C[C@H](CC(=O)N2CCCCC2)O[C@@H]1CO	none
C[C@@H]1CN([C@@H](C)CO)C(=O)Cc2cc(NS(=O)(=O)c3cccs3)ccc2O[C@H]1CN(C)C(=O)Nc1ccc(F)cc1	E-selectin induc 30
C[C@@H]1CN([C@@H](C)CO)C(=O)c2cc(NC(=O)Nc3ccc4c(c3)OCO4)ccc2O[C@H]1CN(C)Cc1ccc(-c2ccccc2)cc1	E-selectin induc 60
COc1ccc(S(=O)(=O)N(C)C[C@H]2Oc3ccc(NC(=O)C4CC4)cc3CC(=O)N([C@H](C)CO)C[C@@H]2C)cc1	none
CO[C@H]1CN(C)C(=O)c2cc(NC(=O)Nc3ccc(Cl)cc3)ccc2OC[C@H](C)N(C)C[C@H]1C	none
Cc1noc(C)c1S(=O)(=O)Nc1cccc2c1O[C@@H](CN(C)CC1CC1)[C@@H](C)CN([C@@H](C)CO)C2=O	none
COc1ccc(S(=O)(=O)Nc2ccc3c(c2)C(=O)N([C@@H](C)CO)C[C@@H](C)[C@H](CN(C)Cc2ccc(Cl)c(Cl)c2)O3)cc1	none
C[C@H]1CN([C@@H](C)CO)C(=O)c2cccc(NC(=O)c3ccc(-c4nccs4)cc3)c2O[C@@H]1CN(C)C	none
C[C@@H]1CN([C@@H](C)CO)C(=O)c2cccc(NC(=O)c3ccc(-c4nccs4)cc3)c2O[C@@H]1CN(C)C(=O)NC1CCCCC1	none
COc1ccc(Nc2ccccc2N)cc1	E-selectin induc 37
Cc1ccc(CNc2ncnc3cc(Cl)ccc23)cc1	none
C[C@@H]1CN([C@H](C)CO)C(=O)Cc2cc(NC(=O)Nc3ccccc3)ccc2O[C@@H]1CN(C)C	E-selectin induc 46
NC(=S)Nc1cccc2[nH]ncc12	none
O=C(Nc1ccccc1N1CCCC1)C1=COCCO1	none (no result: E-selectin induc)
Cc1noc(C)c1NC(=O)N(C)C[C@H]1Oc2ccc(NC(=O)Nc3ccc(F)cc3)cc2CC(=O)N([C@@H](C)CO)C[C@@H]1C	none
CCC(=O)N1CC2(C1)CN(C(=O)CN1CCOCC1)[C@H](CO)c1[nH]c3cc(OC)ccc3c12	none
COc1cccc(S(=O)(=O)N2CC[C@@H]3[C@H](CO)N(C)c4ccc(C#Cc5cccnc5)cc4[C@@H]32)c1	none
CCCC#Cc1ccc2c(c1)O[C@H](CN(C)C(=O)c1ccncc1)[C@H](C)CN([C@@H](C)CO)S2(=O)=O	none
CC[n+]1c(/C=C/c2ccc(N(C)C)cc2)ccc2ccccc21	none (no result: E-selectin induc)
Cc1ccc(-c2nn(-c3ccccn3)c(=O)c3ccccc23)cc1	none
C[C@H](CO)N1C[C@H](C)[C@H](CN(C)Cc2ccc(-c3ccccc3)cc2)Oc2ccc(NC(=O)C3CCCCC3)cc2C1=O	none
CCN1/C(=C\C(=S)Nc2ccccc2)Sc2ccccc21	none
C[C@H](CO)N1C[C@H](C)[C@H](CN(C)Cc2ccc(Oc3ccccc3)cc2)Oc2c(NC(=O)c3ccc(-c4nccs4)cc3)cccc2C1=O	none
C[C@H]1CN([C@@H](C)CO)C(=O)Cc2cc(NS(=O)(=O)c3ccc(F)cc3)ccc2O[C@@H]1CN(C)C(=O)Nc1ccc(F)cc1	none
CN1C[C@H](O)COC[C@@H]2O[C@H](CC(=O)NC3CCC3)CC[C@H]21	none
C[C@@H]1CN([C@H](C)CO)C(=O)c2cc(NS(C)(=O)=O)ccc2O[C@H]1CN(C)S(=O)(=O)c1cn(C)cn1	none
O=C(C[C@H]1CC[C@H](NS(=O)(=O)c2ccc(F)cc2)[C@H](CO)O1)NCc1ccc(Cl)c(Cl)c1	none
CCCCNC(=O)N1CCN(c2ccccc2OCC)CC1	E-selectin induc 88
N#CC1(NC(=O)CN2C(=O)c3ccccc3C2=O)CCCCC1	E-selectin induc 50
COc1cccc(CNC(=O)C[C@@H]2C=C[C@@H](NC(=O)C3CCOCC3)[C@@H](CO)O2)c1	none
CSc1nc2c(cnn2-c2ccc(C)c(C)c2)c(=O)[nH]1	E-selectin induc 48
COc1ccc(-c2coc3cc(O)cc(O)c3c2=O)cc1	none
Cc1cc(C)c(S(=O)(=O)NCCn2c(C)cc3ccccc32)c(C)c1	E-selectin induc 101
O=C(Nc1ccncc1)C1CC(=O)N(c2ccc(F)cc2)C1 (stereo not drawn)	none (no result: E-selectin induc)
Cc1ccccc1CNc1ncnc2cc(Cl)ccc12	E-selectin induc 51
C[C@@H]1CN([C@@H](C)CO)C(=O)c2cc(C3=CCCCC3)cnc2O[C@H]1CN(C)C(=O)NC1CCCC1	E-selectin induc 117
Cc1ccccc1-c1ccc(C2[C@@H]3CN(C(=O)Nc4cccc(F)c4)C[C@H]2N3)cc1 (stereo partly drawn)	none
C[C@H]1CN([C@@H](C)CO)C(=O)c2cccc(NC(=O)NC3CCCCC3)c2O[C@@H]1CN(C)C(=O)Nc1ccc(F)cc1	none
O=C(NC1CCCC1)C1C(c2ccc(C(F)(F)F)cc2)=Nc2ccccc2N1C(=O)c1ccccc1 (stereo not drawn)	E-selectin induc 136
CC(C)NC(=O)Nc1cccc2c1O[C@@H](CN(C)Cc1ccc(C(F)(F)F)cc1)[C@@H](C)CN([C@@H](C)CO)C2=O	none
C[C@@H]1CN([C@@H](C)CO)C(=O)c2cc(NC(=O)Nc3ccc4c(c3)OCO4)ccc2O[C@H]1CN(C)C	E-selectin induc 45
CC[n+]1ccc(/C=C/c2ccc(N(C)C)cc2)c2ccccc21	E-selectin induc 115
N#CCSc1nc2ccccc2c(=O)n1CCCC(=O)NCc1ccco1	none
COCC(=O)N(C)C[C@H]1Oc2cc(C#CCN(C)C)ccc2S(=O)(=O)N([C@H](C)CO)C[C@@H]1C	none
CCc1ccc(N2CC(C(=O)Nc3ccc(F)cc3)CC2=O)cc1 (stereo not drawn)	E-selectin induc 42
C[C@@H]1CN([C@@H](C)CO)S(=O)(=O)c2ccc(C3=CCCC3)cc2O[C@H]1CN(C)Cc1ccccn1	none
COc1ccc(NC(=O)Nc2cccc3c2O[C@H](CN(C)C(=O)NC2CCCCC2)[C@H](C)CN([C@H](C)CO)C3=O)cc1	E-selectin induc 32
CC(C)NC(=O)N(C)C[C@H]1Oc2ccc(NC(=O)Cn3cnnn3)cc2CC(=O)N([C@H](C)CO)C[C@@H]1C	none

Screening data: PubChem, Broad Institute
